Screening data (PubChem)
Rows were chosen to be rich in hits. Some 12% of all compounds tested hit in one or more screens of this group.
bCat nuc transl: modulators of beta-catenin nuclear translocation, primary screen, imaging, HeLa cells, immunofluorescence, high-content. nuclear translocation activity, % at 5 µM. actives 0.3% (n = 190,000);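 active = nuclear translocation activity above 50% at 5 µM, with a well cell count of 50 or more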;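 note: per-cell ratio of nuclear to cytoplasmic median beta-catenin stain intensity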
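assay system = human HeLa cells, endogenous beta-catenin | times = compound treatment 24 h, 37°C, 5% CO2 | detection = Anti-beta-catenin immunofluorescence on PFA-fixed, Triton-permeabilized cells, DAPI nuclei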
MT stabilizer: microtubule stabilizers in HeLa cells, primary screen, imaging, high-content imaging; HeLa tubulin immunostaining HCS, 24 h; share of cells brighter than vehicle mean+2SD; % tubulin-high responders, % at 10 µM; actives 0.83% (n = 200,000); AID 2205, 2009;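 active = plate Z-score above 3 for both tubulin-high and condensed-nucleus cell shares, with cell loss under 80%, at 10 µM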;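 note: anti alpha tubulin signal scored within the nucleus-defined area of each cell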
CHOP inh: inhibitors of CHOP promoter induction, primary screen, cell-based, unfolded protein response, luciferase reporter | inhibition, % at 10 µM | CHO-K1 CHOP-promoter luciferase, tunicamycin-induced, 15-18 h | actives 3.8% (n = 220,000) | AID 2732, 2010;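 active = compounds that reduced the stress-induced luciferase reporter signal by more than about 70% of percent inhibition, limit read from the data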
L major viab: Leishmania major promastigote growth inhibition, primary screen | Leishmania major promastigotes, resazurin fluorescence viability | inhibition, % at 10 µM | actives 9% (n = 200,000) | AID 1063, 2008; in the data active = inhibition above about 50%;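 note: promastigotes grown with compound for 44 hours at 28 °C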
Autophagy mod: autophagy modulators in MEF cells, primary screen, imaging, high-content, MEF GFP-LC3 | MEF GFP-LC3 puncta imaging; test concentration mostly 10 µM | actives 0.98% (n = 190,000) | calls only at 10 µM (by protocol);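 active = percentage of spot-positive cells more than 3 SD above its plate mean, without a fluorescence outlier flag or 80% toxicity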
Dynein transport: inhibitors of GR-EGFP nuclear translocation, primary screen, dynein cargo transport inhibitor project, imaging, high-content, 3617.4 mouse cells. test concentration mostly 20 µM; stimulated with dexamethasone, 1 µM; hits give low values. AID 1381, 2008. z-score, hits read low. actives 0.47% (n = 220,000);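 active = plate z-score of nuclear minus cytoplasmic receptor signal below a set negative limit, without overly bright fluorescence or cell loss, cut at about -3.5 in these data, passing the limit was not always enough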;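 note: z-score of nuclear minus cytoplasmic ring GR-EGFP intensity difference per well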
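Buffer or medium: tet-free, stripped-serum medium; Also added: dexamethasone, 1.0 µM final; Technique: high-content fluorescence imaging after fixation; Times: 48 h induction, 1 h compound, 30 min dex at 37 °C; Read-out: per-cell GR-EGFP intensity, nucleus versus surrounding cytoplasmic ring, well-averaged.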
Large screens that a line does not name were inactive.

CCN1CCN(c2ccc([N+](=O)[O-])c(Sc3nc4ccccc4[nH]3)c2)CC1	none
Clc1ccc(C(c2nnnn2C2CCCC2)N2CCN(Cc3ccncc3)CC2)cc1 (stereo unspecified)	L major viab 88 (no result: bCat nuc transl)
O=[N+]([O-])c1cc(S(=O)(=O)N2CCCC2)ccc1NCCc1ccccc1	L major viab 57.8 (no result: bCat nuc transl)
CCc1nnc(NC(=O)CCC(=O)NCCc2ccc(OC)c(OC)c2)s1	L major viab 61
Cc1cc(C)c(S(=O)(=O)N2CCN(C(=O)c3cccs3)CC2)c(C)c1	L major viab 62
O=C(Nc1cccnc1)c1ccccc1F	none
Nc1nc(Cl)nc2c1ncn2[C@@H]1O[C@H](CO)[C@H](O)C1O (stereo partly specified)	none (no result: bCat nuc transl, MT stabilizer, L major viab, Autophagy mod, Dynein transport)
Cc1nn(CC(O)c2ccccc2)c(C)c1Br (stereo unspecified)	none (no result: bCat nuc transl)
COCCNCC(O)CON=C1c2ccccc2-c2ccccc21 (stereo unspecified)	none
COC(=O)[C@H](CC(C)C)NC(=O)N1CCC(C)CC1	none (no result: MT stabilizer, L major viab, Autophagy mod)
COc1ccc(CC2(CO)CCN(Cc3cccc4nccnc34)CC2)cc1	none
Cc1cc(C)c(OCCOCCN(C)C)c(Br)c1	L major viab 96 (no result: bCat nuc transl)
COCCOc1cc(NC(=O)c2sccc2Oc2ccc([N+](=O)[O-])cc2F)c(Cl)cc1Cl	none
Nc1nnc(SCC(=O)c2ccc([N+](=O)[O-])cc2)s1	L major viab 84
COc1ccc(C(C[N+](=O)[O-])c2c(-c3ccccc3)cc3ccccn23)cc1 (stereo unspecified)	MT stabilizer 29, L major viab 100
O=C1NC(=O)/C(=C\c2ccccc2OCc2cccc([N+](=O)[O-])c2)N1	L major viab 57
CCCCNC(=O)c1onc(CSc2cccc3ccccc23)c1C(=O)O	none
COc1ccc(N(C(=O)c2ccn[nH]2)C(C(=O)NC(C)(C)C)c2ccc(F)cc2)cc1 (stereo unspecified)	L major viab 80.5 (no result: bCat nuc transl)
Cc1cc(C)cc(NC(=O)Cn2c(=O)oc3cc(S(=O)(=O)N4CCC(C)CC4)ccc32)c1	CHOP inh 71.9
Cc1c(C(=O)NCc2ccc3c(c2)OCO3)oc2ccc(S(=O)(=O)N3CCC(C)CC3)cc12	none
Cc1cc(N2CCN(C)CC2)ccc1NC(=O)c1c2c(nc3ccccc13)CCN(Cc1ccccc1)C2	L major viab 100.5, Autophagy mod inconclusive
COc1cccc(NC(=O)CSc2nc3c(c(=O)n2C)SC(C)C3)c1 (stereo unspecified)	CHOP inh 79
O=[N+]([O-])c1cc(CN2CCN(c3ccccc3)CC2)c(O)c2ncccc12	CHOP inh 76.6, L major viab 100.3
COc1ccc(C(Nc2cc(C)ccn2)c2ccc3ccc(C)nc3c2O)cc1 (stereo unspecified)	none (no result: MT stabilizer, L major viab, Autophagy mod)
Oc1ccc(/C=N/NC(=S)Nc2cccnc2)c(O)c1O	none (no result: MT stabilizer, L major viab, Autophagy mod)
CN(C)S(=O)(=O)c1cccc(NC(=O)c2cc(-c3cccs3)nn2-c2ccccc2)c1	none
CCOC(=O)c1ccc(NC(=O)COc2ccccc2CNC2CCCC2)cc1	L major viab 100
CCN(CC)CCNC(=O)c1ccc(-n2c(C)cc3c2CCCC3=O)cc1	none
O=C(CN(Cc1ccco1)C(=O)CCC(=O)Nc1ccccn1)NCCc1ccccc1	L major viab 98
CC1CCN(C(c2ccc(N(C)C)cc2)c2nnnn2Cc2ccc(F)cc2)CC1 (stereo unspecified)	none
Cc1ccc(C(=O)Nc2oc(-c3ccccc3)cc2C#N)cc1	none
COc1ccc(/C=C(\C#N)C(=O)NCC(c2ccc(F)cc2)N2CCOCC2)cc1 (stereo unspecified)	none (no result: MT stabilizer, L major viab, Autophagy mod)
COc1cc(OC)cc(C(=O)N[C@H](C(=O)NCc2ccco2)C(C)C)c1	none
COc1ccccc1NC(=O)N1CCN(c2cc(-c3ccccc3)nc3ncnn23)CC1	none
Cc1ccc2nc(NCCCN3CCOCC3)c(C=NCCCN3CCOCC3)c(=O)n2c1	L major viab 78.7
O=[N+]([O-])c1cc(C(F)(F)F)ccc1NCCNC(=S)Nc1ccc(Cl)cc1	CHOP inh 86, L major viab 101
Cc1ccc(NC(=O)/C=C/c2ccc([N+](=O)[O-])s2)c(C)c1	none
COc1ccc(Cl)cc1N(CC(=O)N/N=C/c1ccc(OC(C)C)cc1)S(=O)(=O)c1ccc(C)c([N+](=O)[O-])c1	L major viab 98
N#Cc1c(N)n(CCCN2CCOCC2)c2nc3ccccc3nc12	none (no result: CHOP inh)
COc1ccc2nc(SCC(=O)N3CCCCCC3)c(C#N)cc2c1	L major viab 80
